# A3G deaminase = inhibitors of human APOBEC3G DNA deaminase; recombinant A3G, ssDNA deamination FAM/TAMRA fluorescence; AID 493012; Q9HC16; inhibition, % at 20 µM; 330,000 tested, 0.28% active;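 active means inhibition of at least 40% at 20 µM, with no more than 30% in the related APOBEC3A deaminase screen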
# UBC9 SUMO inh = inhibitors of human SUMOylation (UBC9); P63279; HTRF SUMOylation assay, SAE1/SAE2 + UBC9, in vitro; inhibition, % at 35 µM; 290,000 tested, 0.36% active; AID 2006; in the data active means inhibition above about 50%, passing the limit was not always enough
# Target sequence (P63279 whole entry, looked up): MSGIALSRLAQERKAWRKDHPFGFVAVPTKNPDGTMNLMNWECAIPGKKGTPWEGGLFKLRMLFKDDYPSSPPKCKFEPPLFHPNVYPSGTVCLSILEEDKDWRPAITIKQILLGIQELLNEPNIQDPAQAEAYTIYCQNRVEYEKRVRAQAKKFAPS
# HKDC1 inhibitor = blocks human hexokinase HKDC1 activity; Q2TB90; recombinant HKDC1, G6PDH/diaphorase resazurin coupled fluorescence; inhibition, % at 20 µM; 340,000 tested, 0.16% active;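 active means inhibition above about 35% when tested at 20 µM, limit read from the data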
#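 Material: recombinant HKDC1 hexokinase; Amount: HKDC1 at 5 µg/mL; Medium: Tris pH 8.0 buffer with MgCl2, Tween-20, BSA, BME; Schedule: 90 min reaction incubation at room temperature, dark; Technique: coupled resazurin fluorescence, excitation 525 nm, emission 613 nm.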
# APOBEC3A inh = inhibitors of human APOBEC3A DNA deaminase | P31941 | recombinant A3A, FAM/TAMRA ssDNA deamination fluorescence | inhibition, % at 20 µM | 330,000 tested, 0.41% active | AID 493011;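 active means at least 40% inhibition at 20 µM here, with at most 30% in a related deaminase screen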
# Target sequence (P31941 whole entry, looked up): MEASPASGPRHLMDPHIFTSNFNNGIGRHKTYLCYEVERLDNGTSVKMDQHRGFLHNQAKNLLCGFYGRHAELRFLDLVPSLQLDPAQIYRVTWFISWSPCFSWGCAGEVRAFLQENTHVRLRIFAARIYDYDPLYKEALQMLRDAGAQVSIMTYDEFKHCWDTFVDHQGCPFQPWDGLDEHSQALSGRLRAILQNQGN
# PfM18AAP inh-1 = blocks P. falciparum M18 aspartyl aminopeptidase. 290,000 tested, 1.2% active. inhibition, % at 7.35 µM. recombinant PfM18AAP, H-Glu-NHMec fluorogenic cleavage;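 active means inhibition above the campaign mean inhibition over all tested compounds plus 3 SD, cut at about 28% in these data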
# PfG6PD inh = PfG6PD (Plasmodium falciparum) enzyme inhibition. PfGluPho enzyme, NADPH resazurin-diaphorase fluorescence. AID 504690. 350,000 tested, 0.78% active. inhibition, % at 20 µM;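 active means inhibition reaching at least a set limit at 20 µM in the primary screen, cut at about 59% in these data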
# PfM18AAP inh-2 = confirmation of Plasmodium falciparum M18 aspartyl aminopeptidase inhibitors. AID 2170. 2,400 tested, 28% active. shares compounds with PfM18AAP inh-1. recombinant PfM18AAP, H-Glu-NHMec fluorogenic cleavage. inhibition, % at 7.35 µM;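 active means mean inhibition over replicate wells above the hit cutoff set for the earlier primary screen, cut at about 29% in these data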
# CTSL1 counter = Cathepsin L (human) inhibition, confirmation | shares compounds with PfM18AAP inh-1 | purified cathepsin L1, Z-Leu-Arg-MCA fluorescence | inhibition, % at 5.96 µM | 2,400 tested, under 10 active | AID 2178;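 active means average inhibition across replicates above the hit cutoff set in the earlier primary screen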
# A number is an active result; - = inactive; . = no result shown. Hits are enriched below; roughly 2.4% of the tested compounds scored in any of these assays.
SMILES,A3G deaminase,UBC9 SUMO inh,HKDC1 inhibitor,APOBEC3A inh,PfM18AAP inh-1,PfG6PD inh,others
CSc1ccc(/C=N/Nc2nc(C)cc(=O)[nH]2)cc1,-,-,-,-,-,-,
COc1cc(C2Nc3ccc4ncccc4c3C3=C2C(=O)CC(C)(C)C3)cc(OC)c1O (stereo not given),-,-,-,-,-,-,
COc1ccc(/C=N\NC(=O)c2cc(O)c(O)c(O)c2)cc1CN1CCN(c2ccc(F)cc2)CC1,.,-,-,.,37.9,-,PfM18AAP inh-2=-;CTSL1 counter=-
CS(=O)(=O)c1ccc2c(c1)sc1nc(=O)c(/C=C3/C=CC(=O)C(O)=C3)c(N)n12,-,-,-,-,58,-,PfM18AAP inh-2=62;CTSL1 counter=-
CC(C)CCn1c(SCCN2CCOCC2)nc2c1c(=O)[nH]c(=O)n2C,-,-,-,-,-,-,
Nc1ccccc1N=Nc1ccccc1N,-,-,-,-,40.6,-,PfM18AAP inh-2=-;CTSL1 counter=-
COc1cccc(/C=N/n2c(=S)n(C)c3cc(C)c(C)cc32)c1OC,-,-,-,-,-,-,
CCc1cccc(NC(=O)CCS(=O)(=O)c2cc3c(cc2C)NC(=O)CO3)c1,-,-,-,-,-,-,
O=C(Oc1ccc(Br)cc1C(=S)N1CCOCC1)c1ccc(F)cc1,-,-,-,-,32.5,-,PfM18AAP inh-2=-;CTSL1 counter=-
CC1CCCCN1C(=O)COc1ccc(S(=O)(=O)N2CCCC2)cc1[N+](=O)[O-] (stereo not given),-,.,-,-,.,-,
CCSC1=C(C#N)C(c2ccc(C)o2)CC(=O)N1 (stereo not given),-,-,-,-,-,-,
O=C(CSc1nnc(NC2CCCCC2)s1)NN1C(=O)NC2(CCCCC2)C1=O,-,-,-,-,-,-,
CN1/C(=C\C(=O)CSc2cccc[n+]2[O-])C(C)(C)c2ccccc21,-,-,-,-,49.2,-,PfM18AAP inh-2=-;CTSL1 counter=-
O=C(Cc1ncn[nH]1)NCCc1ccccc1,-,-,-,-,32.2,-,PfM18AAP inh-2=40.0;CTSL1 counter=-
Cc1c(Cl)cccc1NC(=S)Nn1cnnc1,-,-,-,-,75.9,-,PfM18AAP inh-2=75.7;CTSL1 counter=-
O=C(O)c1ccc2c(c1)C(=O)/C(=C\c1ccco1)C2=O,-,-,-,-,42,-,PfM18AAP inh-2=40;CTSL1 counter=-
Cc1cc(C(F)(F)F)cc(NNC(=O)NC(=O)c2ccccc2Cl)n1,-,-,-,-,31,-,
CCn1c(C(=O)N2CCCC(C(=O)NCCc3ccc(C)cc3)C2)cc2sccc21 (stereo not given),-,-,-,-,-,-,
COc1ccc(-n2c(CNC(=O)COc3ccccc3)n[nH]c2=S)cc1,-,-,-,-,32.7,-,PfM18AAP inh-2=-;CTSL1 counter=-
COC(=O)C1=C(O)/C(=C\c2ccc(O)c(OC)c2)N=C1C,-,-,-,-,55,-,PfM18AAP inh-2=-;CTSL1 counter=-
Cc1scc(C(=O)Nn2cnnc2)c1-c1ccccc1,-,-,-,-,64,-,PfM18AAP inh-2=60;CTSL1 counter=-
COc1cc(/C=C/C(=O)O)ccc1O,-,.,-,-,.,-,
C=CCn1c(SCC(=O)c2ccc(O)c(O)c2)nnc1-c1cccnc1,-,-,-,-,54,-,PfM18AAP inh-2=-;CTSL1 counter=-
CC(=O)Oc1cc(O)c2c(c1)OC(c1ccc(OC(C)=O)c(OC(C)=O)c1)C(OC(C)=O)C2=O (stereo not given),-,-,-,-,54.3,-,PfM18AAP inh-2=30.9;CTSL1 counter=-
Cc1cccc(CC(=O)Nc2cc(=O)n(C)c(=O)n2C)c1,-,-,-,-,-,-,
SMILES,A3G deaminase,UBC9 SUMO inh,HKDC1 inhibitor,APOBEC3A inh,PfM18AAP inh-1,PfG6PD inh,others
N#C/C(=C\c1ccco1)C(=O)Nn1cnnc1,-,-,-,-,32,-,
CC(C)(C)c1ccc(NNC(=O)C2CCC2)cc1,-,-,-,-,39.5,-,PfM18AAP inh-2=-;CTSL1 counter=-
COc1ccc(CCNc2nc(C)cc(=O)[nH]2)cc1OC,-,.,-,-,-,-,
COc1cccc2c1C(=O)c1c(O)c3c(c(O)c1C2=O)CC(O)(C(C)=O)CC3OC1CC(O)C(O)C(C)O1 (stereo not given),.,.,-,.,.,-,
O=C(CSc1ncccn1)Nn1cnnc1,-,-,-,-,46.5,-,PfM18AAP inh-2=44.0;CTSL1 counter=-
Cc1cc(C)c(S(=O)(=O)Nc2ccc(O)c(Sc3ncn[nH]3)c2)cc1C,-,-,-,-,52.2,-,PfM18AAP inh-2=-;CTSL1 counter=-
O=C1c2nc3cc(-c4ccco4)[nH]n3c(=O)c2CN1Cc1ccccc1,-,-,-,-,-,-,
Clc1ccc2nc(CSc3ncn[nH]3)cn2c1,-,-,-,-,43,-,PfM18AAP inh-2=-;CTSL1 counter=-
Cc1ccc2c(Cl)c(C(=O)N/N=C/c3cccn3C)sc2c1,-,-,-,-,-,-,
COc1ccc(C(=O)CSc2nnc(-c3ccco3)c(-c3ccco3)n2)cc1,.,-,-,.,-,-,
NS(=O)(=O)c1cccnc1Nc1ccc(Cl)c(Cl)c1,-,-,-,-,-,-,
Oc1ccc(/C=N/Nc2ccc(Cl)nn2)cc1O,-,-,-,-,47.3,-,PfM18AAP inh-2=-;CTSL1 counter=-
O=c1[nH]c2ccc(F)cc2[nH]c1=O,-,-,-,-,-,-,
Cn1c(N)c(C(=O)N/N=C/c2ccccc2)sc1=S,-,-,-,-,33.5,-,PfM18AAP inh-2=-;CTSL1 counter=-
CC(C)(C)C1=CC(=O)C(=O)C(C(C)(C)C)=C1,-,-,-,-,-,111,
CCCCCN(C(=O)COC(=O)c1ccc(C)cc1)c1c(N)n(CCCC)c(=O)[nH]c1=O,-,.,-,-,.,-,
Cc1ccc(C)c(OCCC(=O)OCC(=O)c2c(N)n(C)c(=O)n(C)c2=O)c1,-,.,-,-,.,-,
COC(=O)c1ccc(C2C(C(=O)Nc3ccccc3C)=C(C)Nc3ncnn32)cc1 (stereo not given),-,-,-,-,-,-,
O=C1/C(=C\c2ccccc2)CN(C(=O)CCN2CCCCC2)C/C1=C/c1ccccc1,.,.,-,.,.,-,
CCNC(=O)N1c2ccc(OCC)cc2C(C)=CC1(C)C,-,-,-,-,-,-,
Cc1cc(=O)[nH]c(N/N=C/c2ccc(O)c(O)c2)n1,-,-,-,-,45.0,-,PfM18AAP inh-2=-;CTSL1 counter=-
Cc1cc(NO)nc(-c2ccc(Br)cc2)n1,-,-,-,-,55.9,-,PfM18AAP inh-2=31.6;CTSL1 counter=-
Cc1cc(C)c(-c2cc(C(=O)Nc3c(C)n(C)n(-c4ccccc4)c3=O)[nH]n2)c(O)c1,-,-,-,-,41,-,PfM18AAP inh-2=-;CTSL1 counter=-
CC(=O)Nc1ccccc1C(=O)N1CCc2ccccc21,-,-,-,-,-,-,
COC(=O)C1=C(O)/C(=C\c2ccc(OCC(=O)Nc3ccccc3OC)cc2)N=C1C,-,-,-,-,-,-,
Cc1ccc(C2CC(=O)N3CN(c4ccc(Br)cc4)CSC3=C2C#N)o1 (stereo not given),-,-,-,-,37,-,PfM18AAP inh-2=-;CTSL1 counter=-
